Data: article PMC9398166 (Molecular Cancer Therapeutics, 2021)

Tests used:
[1] = Pharmacokinetics and brain distribution after repeat oral administration; assay type: in vivo; conditions: male Sprague Dawley rats; single oral administration
Method in brief: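 Male Sprague Dawley rats received 10 mg/kg orally once daily for 7 consecutive days. Plasma concentration profiles were determined on days 1 and 7. On day 7, terminal samples of plasma, cerebrospinal fluid and brain tissue were collected 1, 4 and 24 h postdose and analyzed by LC/MS-MS. Brain tissue levels were compared with plasma levels.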

[2] = target: EML4-ALK G1202R/L1196M fusion phosphorylation (Homo sapiens, UniProt Q9HC35+Q9UM73, G1202R/L1196M); assay: Pharmacokinetic/pharmacodynamic analysis of phospho-ALK; assay type: in vivo, mice; conditions: mouse, read-out: phosphorylation inhibition of EML4-ALK G1202R/L1196M fusion
[3] = as above; assay type: in vivo, mice; conditions: SCID/beige, mouse, plasma, oral
Free = assay type: in vivo, mice; conditions: SCID/beige, mouse, plasma, oral, 5 mg/kg
ALK(G1202R) = conditions: cited from earlier work
[4] = patients; ref FDA label; cited from earlier work
[5] = ref FDA label; cited from earlier work

| absorption [1] | elimination half-life [1] | inhibition at 0.0195 µM [2] | concentration at 2 h [3] | concentration at 12 h (Free) | Compound | unbound exposure necessary for maximum antitumor efficacy (ALK(G1202R); preclinical ALK(G1202R) xenograft model) | EC90 (ALK(G1202R); read-out: EC90 unbound exposure for inhibition of ALK(G1202R) phosphorylation, preclinical xenograft model) | AUC0–24h [4] | Cave unbound exposure [4] | plasma protein binding [5] |
| --- | --- | --- | --- | --- | --- | --- | --- | --- | --- | --- |
| rapid absorption | long elimination half-life | > 90% | 19.5 nM | – | CC1(C)COc2ccc(F)cc2CN2c3nc4c(cnn4cc3OC[C@H]2C(F)F)C(=O)N1 [TPX-0131, (4S)-4-(difluoromethyl)-8-fluoro-13,13-dimethyl-3,4,13,14-tetrahydro-6H-18,1-(metheno)[1,4]oxazino[3,4-i]pyrazolo[4,3-f][1,4,8,10]benzoxatriazacyclotridecin-15(12H)-one] | – | – | – | – | – |
| – | – | – | – | 358 nM | C[C@H]1Oc2cc(cnc2N)-c2c(nn(C)c2C#N)CN(C)C(=O)c2ccc(F)cc21 [Lorlatinib, lorlatinib] | […] | […] | 5650 ng·h/mL | approximately 155 nmol/L | 66% |
